From ChEMBL document CHEMBL3351699, “Diarylthiazole: an antimycobacterial scaffold potentially targeting PrrB-PrrA two-component system” (J Med Chem, 2014) come the findings set out here.

Values after ≈ are worked out from the molar mass of the structure shown. Active and inactive are the calls of the source. Bounds are passed on as bounds.

Data set [1] deals with T1, Enoyl-[acyl-carrier-protein] reductase [NADH] (Mycobacterium tuberculosis, UniProt P9WGR1).
T1 sequence (P9WGR1 whole entry): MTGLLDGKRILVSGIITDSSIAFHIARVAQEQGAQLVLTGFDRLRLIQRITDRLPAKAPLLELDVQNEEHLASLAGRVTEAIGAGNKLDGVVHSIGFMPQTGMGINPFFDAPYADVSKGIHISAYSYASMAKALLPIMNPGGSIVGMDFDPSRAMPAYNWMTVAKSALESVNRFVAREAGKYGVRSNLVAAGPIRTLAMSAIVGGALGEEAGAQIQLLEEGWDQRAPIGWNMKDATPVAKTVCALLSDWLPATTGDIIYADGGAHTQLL
Briefly: Inhibition of Mycobacterium tuberculosis InhA using NADH and dodecyl coA substrate by LC-MS/MS method.

Data set [2] deals with Mycobacterium tuberculosis. Description: Antimicrobial activity against clinical isolate Mycobacterium tuberculosis H37Rv ATCC 27294 assessed as growth inhibition after 7 days by turbidometry. In kind it is functional. Particulars: H37Rv ATCC 27294, 168 h.
The subject of data set [3] is Mycobacterium tuberculosis. Description: Antimicrobial activity against clinical isolate Mycobacterium tuberculosis ATCC25618 assessed as growth inhibition after 7 days by turbidometry. Particulars: ATCC25618, 168 h. It is filed as functional.
In data set [4] the test system is Mycobacterium tuberculosis. Description: Antimicrobial activity against clinical isolate Mycobacterium tuberculosis Erdman assessed as growth inhibition after 7 days by turbidometry. In kind it is functional. Particulars: 168 h.
Data set [5] deals with Mycobacterium tuberculosis. Description: Antimicrobial activity against clinical isolate Mycobacterium tuberculosis Beijing assessed as growth inhibition after 7 days by turbidometry. Particulars: 168 h. It is filed as functional.
For data set [6], the system named is Mycobacterium tuberculosis. Description: Antimicrobial activity against clinical isolate Mycobacterium tuberculosis Harlingen assessed as growth inhibition after 7 days by turbidometry. In kind it is functional. Conditions: 168 h.
The subject of data set [7] is Mycobacterium tuberculosis. Briefly: Antimicrobial activity against clinical isolate Mycobacterium tuberculosis ATCC35811 assessed as growth inhibition after 7 days by turbidometry. It is filed as functional. Particulars: ATCC35811, 168 h.
Data set [8] relates to Mycobacterium tuberculosis. Description: Antimicrobial activity against clinical isolate Mycobacterium tuberculosis DKU76 assessed as growth inhibition after 7 days by turbidometry. Conditions: DKU76, 168 h. In kind it is functional.
The subject of data set [9] is Mycobacterium tuberculosis. Description: Antimicrobial activity against clinical isolate Mycobacterium tuberculosis DKU97A assessed as growth inhibition after 7 days by turbidometry. In kind it is functional. Conditions: 168 h.
Data set [10] has as its system Mycobacterium tuberculosis. Briefly: Antimicrobial activity against clinical isolate Mycobacterium tuberculosis DKU211 assessed as growth inhibition after 7 days by turbidometry. Conditions: DKU211, 168 h. It is filed as functional.
In data set [11] the test system is Mycobacterium tuberculosis. Briefly: Antimicrobial activity against clinical isolate Mycobacterium tuberculosis DKU220 assessed as growth inhibition after 7 days by turbidometry. It is filed as functional. Particulars: DKU220, 168 h.
For data set [12], the system named is Mycobacterium tuberculosis. Briefly: Antimicrobial activity against clinical isolate Mycobacterium tuberculosis JAL assessed as growth inhibition after 7 days by turbidometry. Particulars: 168 h. In kind it is functional.
Data set [13] has as its system Mycobacterium tuberculosis. Briefly: Antimicrobial activity against Mycobacterium tuberculosis H37Rv ATCC 27294 assessed as growth inhibition after 5 days by microdilution method. It is filed as functional. Conditions: H37Rv ATCC 27294, 120 h. For orientation: Dilution methods test growth across graded concentrations, often in twofold steps.
Data set [14] in a line: Solubility of the compound. It is filed as physicochemical.
Data set [15] in a line: Unbound fraction in mouse plasma. In kind it is ADME, cell-free.
Data set [16] can be described thus: Intrinsic clearance in mouse liver microsomes. Particulars: read-out: CLH. It is filed as ADME. (In general: Liver microsomes are vesicles of endoplasmic reticulum, rich in cytochrome P450 enzymes.)
The nature of data set [17]: Intrinsic clearance in human liver microsomes. It is filed as ADME. Conditions: read-out: CLH.
The subject of data set [18] is Mycobacterium tuberculosis. Briefly: Antimicrobial activity against Mycobacterium tuberculosis H37Rv ATCC 27294 assessed as reduction in bacterial count relative to untreated control. It is filed as functional. Put shortly:
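About 10⁶ Mtb cells/mL exposed to compound for 10 days; viable count read as Log₁₀ CFU/mL reduction versus untreated controls.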

In data set [19] the test system is Mycobacterium tuberculosis. Briefly: Antimicrobial activity against Mycobacterium tuberculosis H37Rv ATCC 27294 infected in human THP1 cells assessed as reduction in bacterial count at 2 times MIC relative to untreated control. In kind it is functional, THP-1.
Data set [20] has as its system Mycobacterium tuberculosis. Description: Induction of fatty acid metabolism related gene expression in Mycobacterium tuberculosis H37Rv ATCC 27294 at 7.5 ug/mL incubated for 4 hrs by DNA microarray analysis. In kind it is functional, organism-based. In a few lines:
(§1)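 Total RNA was isolated from compound-treated Mtb cultures and hybridised on DNA microarrays, with RNA from an untreated Mtb culture as the control.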

For data set [21], the system named is Mycobacterium tuberculosis. Description: Induction of anaerobic state electron transport chain maintenance related gene expression in Mycobacterium tuberculosis H37Rv ATCC 27294 at 7.5 ug/mL incubated for 4 hrs by DNA microarray analysis. It is filed as functional, organism-based. In a few lines: as §1
The test system of data set [22] is Mycobacterium tuberculosis. Briefly: Induction of cytochrome ubiquinol oxidase gene expression in Mycobacterium tuberculosis H37Rv ATCC 27294 at 7.5 ug/mL incubated for 4 hrs by DNA microarray analysis. In kind it is functional, organism-based. Put shortly: as §1
Data set [23] has as its system Mycobacterium tuberculosis. Briefly: Induction of fumarate reductase gene expression in Mycobacterium tuberculosis H37Rv ATCC 27294 at 7.5 ug/mL incubated for 4 hrs by DNA microarray analysis. In kind it is functional, organism-based. In a few lines: as §1
Data set [24] has as its system Mycobacterium tuberculosis. Description: Induction of nitrate reductase gene expression in Mycobacterium tuberculosis H37Rv ATCC 27294 at 7.5 ug/mL incubated for 4 hrs by DNA microarray analysis. In kind it is functional, organism-based. Put shortly:
as §1

Data set [25] has as its system Mycobacterium tuberculosis. Briefly: Induction of oxido-reductases gene expression in Mycobacterium tuberculosis H37Rv ATCC 27294 at 7.5 ug/mL incubated for 4 hrs by DNA microarray analysis. In kind it is functional, organism-based. Put shortly:
as §1

Data set [26] concerns Mycobacterium tuberculosis. Briefly: Reduction in RNA metabolism related gene expression in Mycobacterium tuberculosis H37Rv ATCC 27294 at 7.5 ug/mL incubated for 4 hrs by DNA microarray analysis. In kind it is functional, organism-based. In a few lines: as §1
In data set [27] the test system is Mycobacterium tuberculosis. Briefly: Reduction in protein synthesis related gene expression in Mycobacterium tuberculosis H37Rv ATCC 27294 at 7.5 ug/mL incubated for 4 hrs by DNA microarray analysis. In kind it is functional, organism-based. In a few lines: as §1
Data set [28] relates to Mycobacterium tuberculosis. Briefly: Reduction in RNA polymerase subunits gene expression in Mycobacterium tuberculosis H37Rv ATCC 27294 at 7.5 ug/mL incubated for 4 hrs by DNA microarray analysis. It is filed as functional, organism-based. In a few lines:
as §1

The test system of data set [29] is Mycobacterium tuberculosis. Description: Reduction in sigma factors gene expression in Mycobacterium tuberculosis H37Rv ATCC 27294 at 7.5 ug/mL incubated for 4 hrs by DNA microarray analysis. In kind it is functional, organism-based. In a few lines: as §1
Data set [30] deals with Mycobacterium tuberculosis. Briefly: Reduction in ribosomal protein synthesis related gene expression in Mycobacterium tuberculosis H37Rv ATCC 27294 at 7.5 ug/mL incubated for 4 hrs by DNA microarray analysis. It is filed as functional, organism-based. Put shortly:
as §1

Data set [31] has as its system Mycobacterium tuberculosis. Briefly: Reduction in aminoacyl t-RNA synthetases gene expression in Mycobacterium tuberculosis H37Rv ATCC 27294 at 7.5 ug/mL incubated for 4 hrs by DNA microarray analysis. It is filed as functional, organism-based. Put shortly:
as §1

Data set [32] concerns Mycobacterium tuberculosis. Briefly: Induction of prrA gene expression in Mycobacterium tuberculosis H37Rv ATCC 27294 at 7.5 ug/mL incubated for 4 hrs by DNA microarray analysis. It is filed as functional. In a few lines: (§2)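 Total RNA was isolated from treated Mtb cells and analysed by DNA microarray. RNA from an untreated Mtb culture served as the control, and expression was reported as mean fold change relative to that untreated control.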

Data set [33] has as its system Mycobacterium tuberculosis. Briefly: Induction of prrB gene expression in Mycobacterium tuberculosis H37Rv ATCC 27294 at 7.5 ug/mL incubated for 4 hrs by DNA microarray analysis. In kind it is functional. In a few lines: as §2
Data set [34] relates to Mycobacterium tuberculosis. Briefly: Bactericidal activity against Mycobacterium tuberculosis H37Rv ATCC 27294 after 5 days by microdilution method. It is filed as functional. Particulars: H37Rv ATCC 27294, 120 h.
Data set [35] relates to Mycobacterium tuberculosis. Briefly: Ratio of MBC for Mycobacterium tuberculosis H37Rv ATCC 27294 to MIC for Mycobacterium tuberculosis H37Rv ATCC 27294. In kind it is functional.

Broadly, the IC50 is the midpoint of a concentration-inhibition curve. A lower IC50 goes with greater potency in that assay. What is called MIC80 is an inhibitory concentration at the 80% level, which refers to growth in some studies and to a panel of isolates in others. In turn, `CO[C@H]1/C=C/O[C@@]2(C)Oc3c(C)c(O)c4c(O)c(c(/C=N/N5CCN(C)CC5)c(O)c4c3C2=O)NC(=O)/C(C)=C\C=C\[C@H](C)[C@H](O)[C@@H](C)[C@@H](O)[C@@H](C)[C@H](OC(C)=O)[C@@H]1C` [RIFAMPIN] registered an IC50 in data set [1] of 30 nM. Besides, the MIC80 in data set [2] turned out to be 0.007 µg/mL (≈ 0.00851 µM); in [3] it was 0.003 µg/mL (≈ 0.00365 µM); in data set [4] it was 0.003 µg/mL (≈ 0.00365 µM); in data set [5] it was 0.003 µg/mL (≈ 0.00365 µM); in data set [6], 0.003 µg/mL (≈ 0.00365 µM); in data set [7] it was 0.003 µg/mL (≈ 0.00365 µM). In addition, the MIC80 in [8], in data set [9], in data set [10], in data set [11] and in data set [12] was 0.003 µg/mL (≈ 0.00365 µM) in each case.

One may read the solubility as how much of the substance goes into solution per volume. The fraction unbound is free concentration divided by total concentration. Higher therefore signals weak binding. For the compound `CCCc1cc(-c2nc(-c3ccc(NS(C)(=O)=O)cc3)cs2)ccn1`, the MIC80 worked out at 0.4 µg/mL (≈ 1.07 µM) in data set [13]; 0.25 µg/mL (≈ 0.669 µM) in [2]; 0.13 µg/mL (≈ 0.348 µM) in [3]; 0.13 µg/mL (≈ 0.348 µM) in data set [4]; 0.13 µg/mL (≈ 0.348 µM) in [5]; 0.13 µg/mL (≈ 0.348 µM) in [6]. Besides, the MIC80 in data set [7] worked out at 0.5 µg/mL (≈ 1.34 µM); in data set [8], 1 µg/mL (≈ 2.68 µM); in data set [9] it was 0.5 µg/mL (≈ 1.34 µM); in data set [10], 0.5 µg/mL (≈ 1.34 µM); in [11] it was 0.5 µg/mL (≈ 1.34 µM); in data set [12] it was 0.25 µg/mL (≈ 0.669 µM). Also, the solubility in [14] was determined as 1.3 µM (≈ 0.486 µg/mL). In data set [15], this compound returned a fraction unbound of less than 0.01. In addition, the microsomal CLint in data set [16] came out at 28.8 µL/min/mg; in data set [17] it was 4.3 µL/min/mg.

One may read the MBC as the smallest concentration meeting the test's criterion for killing. A low value points to greater bactericidal potency. As for `CCCc1cc(-c2nc(-c3ccncc3)cs2)ccn1`, the values for the log10CFU/ml in [18] and in [19] were 3 and 1.5, respectively. The IC50 in data set [1] is greater than 50000 nM. Moreover, the outcome in data set [20], in [21], in data set [22], in data set [23], in data set [24] and in [25] was Active. Also, the result in data set [26], in data set [27], in data set [28], in data set [29], in data set [30] and in data set [31] was Active. Also, the “fold change (FC)” value in data set [32] and in [33] was 0.7 throughout. Further, in [13], the MIC80 was 0.4 µg/mL (≈ 1.42 µM). In [14], the concentration in solution (solubility) was 91.5 µM (≈ 25.7 µg/mL). Besides, in data set [34], the MBC worked out at 0.8 µg/mL (≈ 2.84 µM). In addition, the Ratio in data set [35] was 2.
